Measurements: ChEMBL document CHEMBL4145521, “Regioselective synthesis of 3,4-diaryl-5-unsubstituted isoxazoles, analogues of natural cytostatic combretastatin A4” (Eur J Med Chem, 2018)

What was measured:
Assay type in all cases: functional
[1] = tested on: SF-295; experiment: Cytotoxicity against human SF295 cells assessed as cell growth at 0.1 uM incubated for 48 hrs by sulforhodamine B assay relative to control; conditions: SF-295, 48 h, read-out: Activity
[2] = tested on: HCC 2998; experiment: Cytotoxicity against human HCC2998 cells assessed as cell growth at 0.01 uM incubated for 48 hrs by sulforhodamine B assay relative to control; conditions: HCC 2998, 48 h, read-out: Activity
[3] = tested on: HCT-15; experiment: Cytotoxicity against human HCT15 cells assessed as cell growth at 0.01 uM incubated for 48 hrs by sulforhodamine B assay relative to control; conditions: HCT-15, 48 h, read-out: Activity
[4] = tested on: Paracentrotus lividus; experiment: Antimitotic activity against Paracentrotus lividus embryo assessed as cleavage arrest measured at 5.5 hrs post fertilization by light microscopy
In short: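 Sea urchin eggs were fertilized with diluted sperm and cultured at room temperature in filtered seawater with paddle agitation (60 rpm), at up to 2000 embryos/mL. The effective threshold concentration causing cleavage alteration, death before hatching or full mitotic arrest was scored in duplicate.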

[5] = tested on: M14; experiment: Cytotoxicity against human M14 cells incubated for 48 hrs by sulforhodamine B assay; conditions: M14, 48 h
[6] = tested on: Malme-3M; experiment: Cytotoxicity against human MALME-3M cells assessed as cell growth at 0.01 uM incubated for 48 hrs by sulforhodamine B assay relative to control; conditions: read-out: Activity
[7] = tested on: EKVX; experiment: Cytotoxicity against human EKVX cells assessed as cell growth at 100 uM incubated for 48 hrs by sulforhodamine B assay relative to control; conditions: read-out: Activity
[8] = tested on: SF-539; experiment: Cytotoxicity against human SF539 cells incubated for 48 hrs by sulforhodamine B assay; conditions: SF-539, 48 h
[9] = tested on: CCRF-CEM; experiment: Cytotoxicity against human CCRF-CEM cells incubated for 48 hrs by sulforhodamine B assay
[10] = tested on: NCI-H322M; experiment: Cytotoxicity against human NCI-H322M cells assessed as cell growth at 0.01 uM incubated for 48 hrs by sulforhodamine B assay relative to control; conditions: read-out: Activity
[11] = tested on: SNB-75; experiment: Cytotoxicity against human SNB75 cells incubated for 48 hrs by sulforhodamine B assay; conditions: SNB-75, 48 h
[12] = tested on: DU-145; experiment: Cytotoxicity against human DU145 cells assessed as cell growth at 0.1 uM incubated for 48 hrs by sulforhodamine B assay relative to control; conditions: DU-145, 48 h, read-out: Activity
[13] = tested on: 786-0; experiment: Cytotoxicity against human 786-0 cells assessed as cell growth at 0.01 uM incubated for 48 hrs by sulforhodamine B assay relative to control; conditions: 786-0, 48 h, read-out: Activity
[14] = tested on: KM12; experiment: Cytotoxicity against human KM12 cells incubated for 48 hrs by sulforhodamine B assay; conditions: KM12, 48 h
[15] = tested on: MCF7; experiment: Cytotoxicity against human MCF7 cells incubated for 48 hrs by sulforhodamine B assay; conditions: MCF7, 48 h
[16] = tested on: A498; experiment: Cytotoxicity against human A498 cells assessed as cell growth at 100 uM incubated for 48 hrs by sulforhodamine B assay relative to control; conditions: A498, 48 h, read-out: Activity
[17] = tested on: NCI-H522; experiment: Cytotoxicity against human NCI-H522 cells assessed as cell growth at 10 uM incubated for 48 hrs by sulforhodamine B assay relative to control; conditions: NCI-H522, 48 h, read-out: Activity
[18] = tested on: PC-3; experiment: Cytotoxicity against human PC3 cells incubated for 48 hrs by sulforhodamine B assay; conditions: PC-3, 48 h
[19] = tested on: NCI-H23; experiment: Cytotoxicity against human NCI-H23 cells assessed as cell growth at 100 uM incubated for 48 hrs by sulforhodamine B assay relative to control; conditions: NCI-H23, 48 h, read-out: Activity
[20] = tested on: U-251; experiment: Cytotoxicity against human U251 cells incubated for 48 hrs by sulforhodamine B assay; conditions: U-251, 48 h
[21] = tested on: Hs-578T; experiment: Cytotoxicity against human Hs 578T cells assessed as cell growth at 0.01 uM incubated for 48 hrs by sulforhodamine B assay relative to control; conditions: read-out: Activity
[22] = tested on: U-251; experiment: Cytotoxicity against human U251 cells assessed as cell growth at 0.1 uM incubated for 48 hrs by sulforhodamine B assay relative to control; conditions: U-251, 48 h, read-out: Activity
[23] = tested on: UACC-62; experiment: Cytotoxicity against human UACC62 cells assessed as cell growth at 10 uM incubated for 48 hrs by sulforhodamine B assay relative to control; conditions: UACC-62, 48 h, read-out: Activity
[24] = tested on: SNB-19; experiment: Cytotoxicity against human SNB19 cells assessed as cell growth at 10 uM incubated for 48 hrs by sulforhodamine B assay relative to control; conditions: SNB-19, 48 h, read-out: Activity
[25] = tested on: CAKI-1; experiment: Cytotoxicity against human Caki1 cells assessed as cell growth at 1 uM incubated for 48 hrs by sulforhodamine B assay relative to control; conditions: CAKI-1, 48 h, read-out: Activity
[26] = tested on: SK-MEL-2; experiment: Cytotoxicity against human SK-MEL-2 cells assessed as cell growth at 10 uM incubated for 48 hrs by sulforhodamine B assay relative to control; conditions: SK-MEL-2, 48 h, read-out: Activity
[27] = tested on: SW-620; experiment: Cytotoxicity against human SW620 cells assessed as cell growth at 0.01 uM incubated for 48 hrs by sulforhodamine B assay relative to control; conditions: SW-620, 48 h, read-out: Activity
[28] = tested on: SW-620; experiment: Cytotoxicity against human SW620 cells assessed as cell growth at 10 uM incubated for 48 hrs by sulforhodamine B assay relative to control; conditions: SW-620, 48 h, read-out: Activity
[29] = read-out: LC50 (the source's name)
[30] = read-out: pLC50 (the source's name) (converted)

Q: What does the source list for `COc1ccc(-c2nocc2-c2cc(OC)c(OC)c(OC)c2)cc1`?
A: growth at 0.1 µM [1]: 36%; growth at 0.01 µM [2]: 97%; growth at 0.01 µM [3]: 88%; EC [4]: 0.1 µM; GI50 ([5]; read-out: GI50): 0.0668 µM; CC50 [5, 29]: > 100 µM; TGI ([5]; read-out: TGI): 53.9 µM; GI50 ([5]; read-out: pGI50 (converted)): 0.0661 µM; CC50 [5, 30]: > 100 µM; TGI ([5]; read-out: pTGI (converted)): 53.7 µM; growth at 0.01 µM [6]: 86%; growth at 100 µM [7]: 7%; GI50 ([8]; read-out: GI50): 0.173 µM; LC50 (concentration killing 50% of cells) ([8]; read-out: LC50): > 100 µM; TGI ([8]; read-out: TGI): 13.7 µM; GI50 ([8]; read-out: pGI50 (converted)): 0.174 µM; LC50 (concentration killing 50% of cells) ([8]; read-out: pLC50 (converted)): > 100 µM; TGI ([8]; read-out: pTGI (converted)): 13.8 µM; GI50 ([9]; read-out: GI50): 0.404 µM; LC50 ([9]; read-out: LC50): > 100 µM; TGI ([9]; read-out: TGI): > 100 µM; GI50 ([9]; read-out: pGI50 (converted)): 0.407 µM; LC50 ([9]; read-out: pLC50 (converted)): > 100 µM; TGI ([9]; read-out: pTGI): > 100 µM; growth at 0.01 µM [10]: 95%; GI50 ([11]; read-out: GI50): 0.0772 µM; CC50 [11, 29]: > 100 µM; TGI ([11]; read-out: TGI): > 100 µM; GI50 ([11]; read-out: pGI50 (converted)): 0.0776 µM; CC50 [11, 30]: > 100 µM; TGI ([11]; read-out: pTGI): > 100 µM; growth at 0.1 µM [12]: 71%; growth at 0.01 µM [13]: 85%; GI50 ([14]; read-out: GI50): 0.0433 µM; CC50 [14, 29]: > 100 µM; TGI ([14]; read-out: TGI): 13.1 µM; GI50 ([14]; read-out: pGI50 (converted)): 0.0437 µM; CC50 [14, 30]: > 100 µM; TGI ([14]; read-out: pTGI (converted)): 13.2 µM; GI50 ([15]; read-out: GI50): 0.0408 µM; LC50 ([15]; read-out: LC50): > 100 µM; TGI ([15]; read-out: TGI): > 100 µM; GI50 ([15]; read-out: pGI50 (converted)): 0.0407 µM; LC50 ([15]; read-out: pLC50 (converted)): > 100 µM; TGI ([15]; read-out: pTGI): > 100 µM; growth at 100 µM [16]: -33%; growth at 10 µM [17]: -6%; GI50 ([18]; read-out: GI50): 0.0671 µM; LC50 (concentration killing 50% of cells) ([18]; read-out: LC50): > 100 µM; TGI ([18]; read-out: TGI): 42.5 µM; GI50 ([18]; read-out: pGI50 (converted)): 0.0676 µM; LC50 (concentration killing 50% of cells) ([18]; read-out: pLC50 (converted)): > 100 µM; TGI ([18]; read-out: pTGI (converted)): 42.7 µM; growth at 100 µM [19]: -3%; GI50 ([20]; read-out: GI50): 0.0906 µM; CC50 [20, 29]: > 100 µM; TGI ([20]; read-out: TGI): 65.8 µM; GI50 ([20]; read-out: pGI50 (converted)): 0.0912 µM; CC50 [20, 30]: > 100 µM; TGI ([20]; read-out: pTGI (converted)): 66.1 µM; growth at 0.01 µM [21]: 92%; growth at 0.1 µM [22]: 48%; growth at 10 µM [23]: 5%; growth at 10 µM [24]: 29%; growth at 1 µM [25]: 47%; growth at 10 µM [26]: 43%; growth at 0.01 µM [27]: 94%; growth at 10 µM [28]: 19%
